Compounds with a hit are over-represented: about 2.6% of the library has one in this group of screens.
TbMetRS_inhib = blocks T. brucei methionyl-tRNA synthetase activity; inhibition, % at 11.9 µM; 360,000 compounds, 0.4% hits; purified T. brucei MetRS, ATP depletion, Kinase-Glo luminescence;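 active = inhibition above a per-plate cutoff of the control wells' mean inhibition plus 3 SD, cut at about 5.5% in these data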
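Material: parasite MetRS enzyme / Replication: singlicate, one well per compound / Signal: luminescence of leftover ATP / Schedule: 2 h aminoacylation at 25 °C after 15 min preincubation / Medium: HEPES-MgCl2-KCl buffer plus DTT, spermine, BSA, pyrophosphatase / Doses: 11.9 µM single point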
iPSC_survival_up = increases survival of single human iPS cells; hiPSC single-cell survival, ATPlite luminescence; 100% = ROCK inhibitor wells, 0% = DMSO; survival enhancement, % at 20 µM; 360,000 compounds, 0.044% hits; AID 602274; in the data active = survival enhancement above about 18%;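 note: cells exposed to compounds for 16 hours before the ATP read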
MC4R_antag_cAMP = human MC4R antagonism in cAMP assay; P32245; MC4R-expressing cells, MTII-stimulated cAMP, LANCE TR-FRET; inhibition, % at 6.5 µM; 360,000 compounds, 0.48% hits; AID 540295;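 active = inhibition above its plate's cutoff, the mean of tested wells on that plate plus 3 SD, cut at about 29% in these data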
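Assay system: human MC4R-expressing U2OS cells; reagent: Melanotan II stimulation of cells; dosing: 6.5 µM single dose; timing: compound 30 min, challenge 1 h, detection 1 h; signal: TR-FRET cAMP assay; replicates: one well per compound, no replicates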
MC4R_ag_barr = activates human MC4R beta-arrestin recruitment; P32245; U2OS MC4R beta-arrestin complementation, luminescence; percent of melanotan II response, DMSO zero; activation, % at 8.9 µM; 360,000 compounds, 0.98% hits; AID 540308;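 active = activation above a per-plate cutoff, the mean activation of sample wells on that plate plus 3 SD, cut at about 8% in these data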
Granule_exo_inh = lytic granule exocytosis inhibition; TALL-104 LAMP-1 surface exposure, flow cytometry; cells stimulated with thapsigargin and PMA; AID 651702; inhibition, % at 10 µM; 360,000 compounds, 0.66% hits;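 active = inhibition above about 55%, limit read from the data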
ABCB6_inh_MLPCN = inhibitors of human ABC transporter ABCB6; 360,000 compounds, 0.19% hits; K562-ABCB6 porphyrin accumulation, flow cytometry, 1 h; active compounds read low; Q9NP58; fluorescence ratio to DMSO, % at 10 µM;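 active = fluorescence ratio to DMSO below 75%, the collection mean minus 3 SD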;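 note: signal is porphyrin accumulated inside mitochondria; lower ratio means ABCB6 inhibition with less porphyrin fluorescence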
MC4R_barr_ag = human MC4R beta-arrestin agonism confirmation | 2,400 compounds, 31% hits | U2OS MC4R beta-arrestin recruitment, luminescence; scaled DMSO 0%, Melanotan II 100% | activation, % at 8.9 µM | shares compounds with MC4R_ag_barr;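 active = mean activation across replicates above the hit cutoff set in the earlier primary screen, cut at about 8% in these data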
MOR-DOR_barr_ag = activates mu-delta opioid heterodimer, MC4R agonist counter-screen; shares compounds with MC4R_ag_barr; U2OS PathHunter beta-arrestin, beta-gal luminescence; percent of deltorphin B response, DMSO zero; activation, % at 9.2 µM; 2,400 compounds, 5.8% hits; AID 602194;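 active = mean activation across replicates exceeds the hit threshold derived in the earlier primary screen, cut at about 18% in these data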
Numbers stand for hits; . = inactive; / = no result given.

SMILES TbMetRS_inhib iPSC_survival_up MC4R_antag_cAMP MC4R_ag_barr Granule_exo_inh ABCB6_inh_MLPCN MC4R_barr_ag MOR-DOR_barr_ag
Cc1ccc(OCC(=O)Nc2cccc(-c3nnc(-c4ccccc4)o3)c2)c(C)c1 . . . 35 . . . .
Nc1nonc1-c1nc2ccccc2n1Cc1ccc(Cl)cc1 . . . 11 . . . .
CCCNC(=O)NC(=O)CSc1ccc(C)cc1C . . . . . . / /
COc1ccc(Cn2c(SCc3cc(C)ccc3C)nc3cc(OC)c(OC)cc3c2=N)cc1 . . . 21 . . . 20
O=C(COc1ccc2ccc(=O)oc2c1)Nc1ccc(N2CCCCC2)cc1 . . . 16 . . 9.1 .
COC(=O)c1cc(Nc2cc(C)c3ccc(O)cc3n2)cc(C(=O)OC)c1 . . . . . . / /
